This note sets out measurements from ChEMBL document CHEMBL1152203, “New jasmonate analogues as potential anti-inflammatory agents” (Bioorg Med Chem, 2008).

Molecules are shown by their SMILES. Activity calls are given as the source filed them. No cut-off for these calls is given here.

One data set has as its system RAW264.7. Nature of the data set: Antiinflammatory activity in LPS-stimulated mouse RAW264.7 cells assessed as inhibition of NO production after 24 hrs by Griess reagent method. It counts as functional, cell-based.
Details: not given
The method in brief: (§1)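 RAW264.7 cells at 1.5 × 10^5 cells/mL, pre-incubated 18 h in 24-well plates, then stimulated with LPS (1 µg/mL) alone or with test samples for 24 h. Samples dissolved in EtOH diluted with DMEM, solvent ≤0.1% final. NO in supernatant by Griess reagent (10 min, room temperature, light protected, absorbance 540 nm); IL-6 and TNF-α by ELISA. Mean ± SD.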
On the technique in general: Nitrite, measured by Griess reagent, commonly stands in for NO production.
Turning to `CCCCCC1C(=O)C=CC1CC(=O)NCCO` (stereo not given), the Activity result is “Dose-dependent effect”.

Consider `CCCCCC1C(=O)C(Cl)=CC1CC(=O)OC` (stereo not given), for which the Activity result is “Dose-dependent effect”.

Consider `CCCCCC1C(=O)C=CC1CC(=O)OC` (stereo not given), for which the Activity entry was “Dose-dependent effect”.

Regarding `CC/C=C\CC1C(=O)C=CC1CC(=O)O` (stereo not given), the Activity entry is “Dose-dependent effect”.

With `CC/C=C\CC1C(=O)C(Cl)=CC1CC(=O)OC` (stereo not given), the Activity entry was “Dose-dependent effect”.

As to `CCCCCC1C(=O)C(I)=CC1CC(=O)OC` (stereo not given), the Activity entry was “Dose-dependent effect”.

The next data set deals with RAW264.7. Briefly: Antiinflammatory activity in LPS-stimulated mouse RAW264.7 cells assessed as inhibition of IL6 production at after 24 hrs by ELISA. The format is functional, cell-based.
Details: not given
The method in brief: as §1
In general terms: ELISA stands for enzyme-linked immunosorbent assay.
In the case of `CCCCCC1C(=O)C=CC1CC(=O)NCCO` (stereo not given), the Activity result was “Dose-dependent effect”.

On to `CCCCCC1C(=O)C(Cl)=CC1CC(=O)OC` (stereo not given), for which the Activity entry was “Dose-dependent effect”.

Turning to `CCCCCC1C(=O)C=CC1CC(=O)OC` (stereo not given), the Activity entry is “Dose-dependent effect”.

As for `CC/C=C\CC1C(=O)C=CC1CC(=O)O` (stereo not given), the Activity entry is “Dose-dependent effect”.

With `CC/C=C\CC1C(=O)C(Cl)=CC1CC(=O)OC` (stereo not given), the Activity entry was “Dose-dependent effect”.

On to `CCCCCC1C(=O)C(I)=CC1CC(=O)OC` (stereo not given), for which the Activity result was “Dose-dependent effect”.

Another data set concerns RAW264.7. Briefly: Antiinflammatory activity in LPS-stimulated mouse RAW264.7 cells assessed as inhibition of TNFalpha production after 24 hrs by ELISA. It counts as functional, cell-based.
Details: not given
Summed up: as §1
Take `CCCCCC1C(=O)C=CC1CC(=O)NCCO` (stereo not given): the Activity entry is “Dose-dependent effect”.

`CCCCCC1C(=O)C(Cl)=CC1CC(=O)OC` (stereo not given): the Activity entry is “Dose-dependent effect”.

On to `CCCCCC1C(=O)C=CC1CC(=O)OC` (stereo not given), for which the Activity entry was “Dose-dependent effect”.

With `CC/C=C\CC1C(=O)C=CC1CC(=O)O` (stereo not given), the Activity result was “Dose-dependent effect”.

`CC/C=C\CC1C(=O)C(Cl)=CC1CC(=O)OC` (stereo not given): the Activity entry was “Dose-dependent effect”.

With `CCCCCC1C(=O)C(I)=CC1CC(=O)OC` (stereo not given), the Activity result is “Dose-dependent effect”.

A further data set concerns RAW264.7. Nature of the data set: Antiinflammatory activity in LPS-stimulated mouse RAW264.7 cells assessed as inhibition of NO production at 25 uM after 24 hrs by Griess reagent method. The format is functional, cell-based.
Details: not given
Summed up: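 Test samples at 12.5 and 25.0 µM with LPS (1 µg/mL) on RAW264.7 cells (1.5 × 10^5 cells/mL) for 24 h. NO read by Griess method, IL-6 and TNF-α by ELISA. Means ± SD of triplicate experiments.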
Turning to `CCCCCC1C(=O)C=CC1CC(=O)NCCO` (stereo not given), the outcome was Active.

On to `CCCCCC1C(=O)C(Cl)=CC1CC(=O)OC` (stereo not given), for which the outcome was Active.

For the compound `CC/C=C\CC1C(=O)C=CC1CC(=O)O` (stereo not given), the outcome was Active.

In the case of `CC/C=C\CC1C(=O)C(Cl)=CC1CC(=O)OC` (stereo not given), the outcome was Active.

For another data set, the system named is RAW264.7. Briefly: Antiinflammatory activity in LPS-stimulated mouse RAW264.7 cells assessed as inhibition of NO production at 12.5 uM after 24 hrs by Griess reagent method. The format is functional, cell-based.
Details: not given
Summed up:
as §1
Consider `CCCCCC1C(=O)C=CC1CC(=O)NCCO` (stereo not given), for which the outcome was Active.

Regarding `CC/C=C\CC1C(=O)C=CC1CC(=O)O` (stereo not given), the outcome was Active.

The next data set deals with RAW264.7. Nature of the data set: Antiinflammatory activity in LPS-stimulated mouse RAW264.7 cells assessed as inhibition of IL6 production at 12.5 uM after 24 hrs by ELISA.
Details: not given
The format is functional, cell-based. The method in brief: as §1
For `CCCCCC1C(=O)C=CC1CC(=O)NCCO` (stereo not given), the result was Active.

As for `CC/C=C\CC1C(=O)C=CC1CC(=O)O` (stereo not given), the outcome was Active.

A further data set relates to RAW264.7. Nature of the data set: Antiinflammatory activity in LPS-stimulated mouse RAW264.7 cells assessed as inhibition of TNFalpha production at 12.5 uM after 24 hrs by ELISA. It counts as functional, cell-based.
Details: not given
The method in brief:
as §1
With `CCCCCC1C(=O)C=CC1CC(=O)NCCO` (stereo not given), the outcome was Active.

For `CC/C=C\CC1C(=O)C=CC1CC(=O)O` (stereo not given), the outcome was Active.

The subject of the next data set is RAW264.7. Nature of the data set: Antiinflammatory activity in LPS-stimulated mouse RAW264.7 cells assessed as inhibition of NO production at 10 uM after 24 hrs by Griess reagent method. It counts as functional, cell-based.
Details: not given
The method in brief: (§2)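 Samples and prostaglandin references tested at 10 and 30 µM alongside LPS (1 µg/mL) in RAW264.7 cells (1.5 × 10^5 cells/mL), 24 h; NO by Griess reagent. Triplicate experiments, means ± SD.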
`CCCCCC1C(=O)C(Cl)=CC1CC(=O)OC` (stereo not given): the outcome was Active.

For the compound `CC/C=C\CC1C(=O)C(Cl)=CC1CC(=O)OC` (stereo not given), the outcome was Active.

The test system of another data set is RAW264.7. Nature of the data set: Antiinflammatory activity in LPS-stimulated mouse RAW264.7 cells assessed as inhibition of NO production at 30 uM after 24 hrs by Griess reagent method. The format is functional, cell-based.
Details: not given
Summed up:
as §2
Consider `CCCCCC1C(=O)C(Cl)=CC1CC(=O)OC` (stereo not given), for which the result was Active.

Consider `CC/C=C\CC1C(=O)C(Cl)=CC1CC(=O)OC` (stereo not given), for which the outcome was Active.

In a further data set the test system is RAW264.7. Nature of the data set: Antiinflammatory activity in LPS-stimulated mouse RAW264.7 cells assessed as inhibition of NO production at 100 uM after 24 hrs by Griess reagent method. It counts as functional, cell-based.
Details: not given
The method in brief: (§3)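 Conditions used at 50 and 100 µM: RAW264.7 cells (1.5 × 10^5 cells/mL) stimulated with LPS (1 µg/mL) alone or with samples for 24 h. Supernatant NO measured by Griess reagent, absorbance 540 nm; IL-6 and TNF-α by ELISA. Means ± SD of duplicate experiments; blank and LPS-only controls.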
Regarding `CC/C=C\CC1C(=O)C(C#N)=CC1CC(=O)OC` (stereo not given), the result was Active.

For the compound `CC/C=C\CC1C(=O)C(C(=O)OC)=CC1CC(=O)OC` (stereo not given), the result was Active.

For `CC/C=C\CC1C(=O)CCC1CC(=O)OC` (stereo not given) [METHYL JASMONATE], the outcome was Active.

In a further data set the test system is RAW264.7. Briefly: Antiinflammatory activity in LPS-stimulated mouse RAW264.7 cells assessed as inhibition of NO production at 50 uM after 24 hrs by Griess reagent method. It counts as functional, cell-based.
Details: not given
Summed up: as §3
For `CC/C=C\CC1C(=O)C(C#N)=CC1CC(=O)OC` (stereo not given), the outcome was Active.

`CC/C=C\CC1C(=O)C(C(=O)OC)=CC1CC(=O)OC` (stereo not given): the result was Active.

As to `CC/C=C\CC1C(=O)CCC1CC(=O)OC` (stereo not given) [METHYL JASMONATE], the result was Active.

The test system of the next data set is RAW264.7. Nature of the data set: Antiinflammatory activity in LPS-stimulated mouse RAW264.7 cells assessed as inhibition of IL6 production at 50 uM after 24 hrs by ELISA. It counts as functional, cell-based.
Details: not given
The method in brief: as §1
For `CC/C=C\CC1C(=O)C(C#N)=CC1CC(=O)OC` (stereo not given), the result was Active.

Turning to `CC/C=C\CC1C(=O)C(C(=O)OC)=CC1CC(=O)OC` (stereo not given), the result was Active.

In the case of `CC/C=C\CC1C(=O)CCC1CC(=O)OC` (stereo not given) [METHYL JASMONATE], the outcome was Active.

The subject of the next data set is RAW264.7. Briefly: Antiinflammatory activity in LPS-stimulated mouse RAW264.7 cells assessed as inhibition of TNFalpha production at 50 uM after 24 hrs by ELISA. The format is functional, cell-based.
Details: not given
The method in brief:
as §3
For the compound `CC/C=C\CC1C(=O)C(C#N)=CC1CC(=O)OC` (stereo not given), the result was Active.

With `CC/C=C\CC1C(=O)C(C(=O)OC)=CC1CC(=O)OC` (stereo not given), the outcome was Active.

For the compound `CC/C=C\CC1C(=O)CCC1CC(=O)OC` (stereo not given) [METHYL JASMONATE], the outcome was Active.

The test system of the next data set is RAW264.7. Briefly: Cytotoxicity against LPS-stimulated mouse RAW264.7 cells at 100 uM after 24 hrs by MTT assay. The format is cell-based. The following applies: raw264.7, 24 h. The method in brief:
(§4)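 Viability of RAW264.7 cells (1.5 × 10^5 cells/mL) after 24 h exposure to LPS (1 µg/mL) plus test sample, by MTT. MTT added for 4 h, formazan dissolved in DMSO, absorbance 540 nm. Means ± SD of duplicate (50, 100 µM) or triplicate (other concentrations) experiments.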
A general note: Tetrazolium dyes change colour on reduction, which living cells bring about.
For the compound `CC/C=C\CC1C(=O)C(C#N)=CC1CC(=O)OC` (stereo not given), the Activity result was “Toxic”.

As to `CC/C=C\CC1C(=O)C(C(=O)OC)=CC1CC(=O)OC` (stereo not given), the Activity result is “Toxic”.

Take `CC/C=C\CC1C(=O)CCC1CC(=O)OC` (stereo not given) [METHYL JASMONATE]: the Activity result was “Toxic”.

In a further data set the test system is RAW264.7. Briefly: Cytotoxicity against LPS-stimulated mouse RAW264.7 cells at 50 uM after 24 hrs by MTT assay. The format is cell-based. Particulars: raw264.7, 24 h. The method in brief: as §4
Turning to `CC/C=C\CC1C(=O)C(C#N)=CC1CC(=O)OC` (stereo not given), the Activity entry is “Toxic”.

Turning to `CC/C=C\CC1C(=O)C(C(=O)OC)=CC1CC(=O)OC` (stereo not given), the Activity entry was “Toxic”.

For the compound `CC/C=C\CC1C(=O)CCC1CC(=O)OC` (stereo not given) [METHYL JASMONATE], the Activity entry is given as “Toxic”.
